Columns and labels:
Format in all cases: functional
Conditions in all cases: read-out: GI
CCRF-CEM = assay: Antitumor activity against human CCRF-CEM cells assessed as growth inhibition at 10 uM relative to control
Procedure, shortened: (§1)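 After drug addition, plates were incubated 48 h at 37 °C under 5% CO2. Adherent cells were fixed with cold TCA (10% final, 60 min, 4 °C) and suspension cells with 16% final TCA. Staining used 0.4% SRB in 1% acetic acid, solubilized in 10 mM trizma, read at A515. Percent growth was calculated from time-zero, control and treated absorbances.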

HL-60 = assay: Antitumor activity against human HL-60 cells assessed as growth inhibition at 10 uM relative to control; procedure, shortened: as §1
K562 = assay: Antitumor activity against human K562 cells assessed as growth inhibition at 10 uM relative to control; procedure, shortened: as §1
MOLT-4 = assay: Antitumor activity against human MOLT-4 cells assessed as growth inhibition at 10 uM relative to control; procedure, shortened: as §1
SR = assay: Antitumor activity against human SR cells assessed as growth inhibition at 10 uM relative to control
Procedure, shortened: (§2)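 Drug exposure 48 h at 37 °C, 5% CO2. Adherent cells fixed with cold TCA (10% final), suspension cells with TCA (16% final). Stained with 0.4% SRB in 1% acetic acid, dissolved in 10 mM Tris, A515. Growth relative to time-zero and untreated control.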

A549 = assay: Antitumor activity against human A549 cells assessed as growth inhibition at 10 uM relative to control; procedure, shortened: as §1
EKVX = assay: Antitumor activity against human EKVX cells assessed as growth inhibition at 10 uM relative to control; procedure, shortened: as §1
NCI-H226 = assay: Antitumor activity against human NCI-H226 cells assessed as growth inhibition at 10 uM relative to control; procedure, shortened: as §1
NCI-H23 = assay: Antitumor activity against human NCI-H23 cells assessed as growth inhibition at 10 uM relative to control; procedure, shortened: as §1
NCI-H322M = assay: Antitumor activity against human NCI-H322M cells assessed as growth inhibition at 10 uM relative to control; procedure, shortened: as §1
NCI-H460 = assay: Antitumor activity against human NCI-H460 cells assessed as growth inhibition at 10 uM relative to control; procedure, shortened: as §1
NCI-H522 = assay: Antitumor activity against human NCI-H522 cells assessed as growth inhibition at 10 uM relative to control; procedure, shortened: as §1
COLO 205 = assay: Antitumor activity against human COLO 205 cells assessed as growth inhibition at 10 uM relative to control; procedure, shortened: as §1
HCC 2998 = assay: Antitumor activity against human HCC 2998 cells assessed as growth inhibition at 10 uM relative to control; procedure, shortened: as §1
HCT-15 = assay: Antitumor activity against human HCT-15 cells assessed as growth inhibition at 10 uM relative to control; procedure, shortened: as §1
HT-29 = assay: Antitumor activity against human HT-29 cells assessed as growth inhibition at 10 uM relative to control; procedure, shortened: as §1
SF-268 = assay: Antitumor activity against human SF-268 cells assessed as growth inhibition at 10 uM relative to control; procedure, shortened: as §1
SF-539 = assay: Antitumor activity against human SF-539 cells assessed as growth inhibition at 10 uM relative to control; procedure, shortened: as §1
SNB-19 = assay: Antitumor activity against human SNB-19 cells assessed as growth inhibition at 10 uM relative to control; procedure, shortened: as §2
U-251 = assay: Antitumor activity against human U-251 cells assessed as growth inhibition at 10 uM relative to control; procedure, shortened: as §2
LOX IMVI = assay: Antitumor activity against human LOX IMVI cells assessed as growth inhibition at 10 uM relative to control; procedure, shortened: as §1
MDA-MB-435 = assay: Antitumor activity against human MDA-MB-435 cells assessed as growth inhibition at 10 uM relative to control; procedure, shortened: as §1
SK-MEL-2 = assay: Antitumor activity against human SK-MEL-2 cells assessed as growth inhibition at 10 uM relative to control; procedure, shortened: as §1
SK-MEL-28 = assay: Antitumor activity against human SK-MEL-28 cells assessed as growth inhibition at 10 uM relative to control; procedure, shortened: as §2
SK-MEL-5 = assay: Antitumor activity against human SK-MEL-5 cells assessed as growth inhibition at 10 uM relative to control; procedure, shortened: as §2
UACC-62 = assay: Antitumor activity against human UACC-62 cells assessed as growth inhibition at 10 uM relative to control; procedure, shortened: as §2
IGROV-1 = assay: Antitumor activity against human IGROV-1 cells assessed as growth inhibition at 10 uM relative to control; procedure, shortened: as §1
OVCAR-5 = assay: Antitumor activity against human OVCAR-5 cells assessed as growth inhibition at 10 uM relative to control; procedure, shortened: as §1
OVCAR-8 = assay: Antitumor activity against human OVCAR-8 cells assessed as growth inhibition at 10 uM relative to control; procedure, shortened: as §1
NCI/ADR-RES = assay: Antitumor activity against human NCI-ADR-RES cells assessed as growth inhibition at 10 uM relative to control; procedure, shortened: as §1
SK-OV-3 = assay: Antitumor activity against human SK-OV-3 cells assessed as growth inhibition at 10 uM relative to control; procedure, shortened: as §2
786-0 = assay: Antitumor activity against human 786-0 cells assessed as growth inhibition at 10 uM relative to control; procedure, shortened: as §1
A498 = assay: Antitumor activity against human A498 cells assessed as growth inhibition at 10 uM relative to control; procedure, shortened: as §1
ACHN = assay: Antitumor activity against human ACHN cells assessed as growth inhibition at 10 uM relative to control; procedure, shortened: as §1
CAKI-1 = assay: Antitumor activity against human CAKI-1 cells assessed as growth inhibition at 10 uM relative to control; procedure, shortened: as §1
RXF 393 = assay: Antitumor activity against human RXF 393 cells assessed as growth inhibition at 10 uM relative to control; procedure, shortened: as §1
SN12C = assay: Antitumor activity against human SN12C cells assessed as growth inhibition at 10 uM relative to control; procedure, shortened: as §2
TK-10 = assay: Antitumor activity against human TK-10 cells assessed as growth inhibition at 10 uM relative to control; procedure, shortened: as §2
UO-31 = assay: Antitumor activity against human UO-31 cells assessed as growth inhibition at 10 uM relative to control; procedure, shortened: as §2
PC-3 = assay: Antitumor activity against human PC-3 cells assessed as growth inhibition at 10 uM relative to control; procedure, shortened: as §1
DU-145 = assay: Antitumor activity against human DU-145 cells assessed as growth inhibition at 10 uM relative to control; procedure, shortened: as §1
MCF7 = assay: Antitumor activity against human MCF7 cells assessed as growth inhibition at 10 uM relative to control; procedure, shortened: as §1
MDA-MB-231 = assay: Antitumor activity against human MDA-MB-231 cells assessed as growth inhibition at 10 uM relative to control; procedure, shortened: as §1
Hs-578T = assay: Antitumor activity against human Hs-578T cells assessed as growth inhibition at 10 uM relative to control; procedure, shortened: as §1
BT-549 = assay: Antitumor activity against human BT-549 cells assessed as growth inhibition at 10 uM relative to control; procedure, shortened: as §1
T47D = assay: Antitumor activity against human T47D cells assessed as growth inhibition at 10 uM relative to control; procedure, shortened: as §2

N#Cc1c(-c2ccc(Cl)cc2)nc(N/N=C/c2cccc([N+](=O)[O-])c2)nc1N1CCOCC1 gave an inhibition of growth at 10 µM (CCRF-CEM) of 25.3%, an inhibition of growth at 10 µM (HL-60) of 13.5% and an inhibition of growth at 10 µM (K562) of 33.6%. It also gave an inhibition of growth at 10 µM (MOLT-4) of 36.6%, an inhibition of growth at 10 µM (SR) of 42.5% and an inhibition of growth at 10 µM (A549) of 27.2%. For the same compound, the inhibition of growth at 10 µM (EKVX) was 33.8%, the inhibition of growth at 10 µM (NCI-H226) was 28.7% and the inhibition of growth at 10 µM (NCI-H23) was < 1%. For the same compound, the inhibition of growth at 10 µM (NCI-H322M) was 14.3%, the inhibition of growth at 10 µM (NCI-H460) was 14.5% and the inhibition of growth at 10 µM (NCI-H522) was 24.1%. For the same compound, the inhibition of growth at 10 µM (COLO 205) was 14.6%, the inhibition of growth at 10 µM (HCC 2998) was < 1% and the inhibition of growth at 10 µM (HCT-15) was 23%. The inhibition of growth at 10 µM (HT-29) was < 1%, the inhibition of growth at 10 µM (SF-268) was 12.3% and the inhibition of growth at 10 µM (SF-539) was 17.7%. It also gave an inhibition of growth at 10 µM (SNB-19) of 10%, an inhibition of growth at 10 µM (U-251) of 40.1% and an inhibition of growth at 10 µM (LOX IMVI) of 26%. For the same compound, the inhibition of growth at 10 µM (MDA-MB-435) was 12.1%, the inhibition of growth at 10 µM (SK-MEL-2) was 10.4% and the inhibition of growth at 10 µM (SK-MEL-28) was 10.2%. For the same compound, the inhibition of growth at 10 µM (SK-MEL-5) was 14.9%, the inhibition of growth at 10 µM (UACC-62) was 27.6% and the inhibition of growth at 10 µM (IGROV-1) was 28.1%. For the same compound, the inhibition of growth at 10 µM (OVCAR-5) was 10.2%, the inhibition of growth at 10 µM (OVCAR-8) was 12.5% and the inhibition of growth at 10 µM (NCI/ADR-RES) was 17.5%. It also gave an inhibition of growth at 10 µM (SK-OV-3) of 11.1%, an inhibition of growth at 10 µM (786-0) of 13.2% and an inhibition of growth at 10 µM (A498) of 47.5%. For the same compound, the inhibition of growth at 10 µM (ACHN) was 21.3%, the inhibition of growth at 10 µM (CAKI-1) was 28.1% and the inhibition of growth at 10 µM (RXF 393) was 56.6%. For the same compound, the inhibition of growth at 10 µM (SN12C) was 10.6%, the inhibition of growth at 10 µM (TK-10) was 25.6% and the inhibition of growth at 10 µM (UO-31) was 65.1%. The inhibition of growth at 10 µM (PC-3) was 35.8%, the inhibition of growth at 10 µM (DU-145) was 13.1% and the inhibition of growth at 10 µM (MCF7) was < 25.6%. The inhibition of growth at 10 µM (MDA-MB-231) was 17.6%, the inhibition of growth at 10 µM (Hs-578T) was < 1% and the inhibition of growth at 10 µM (BT-549) was 27.6%. It also gave an inhibition of growth at 10 µM (T47D) of 42%.

— ChEMBL document CHEMBL5376013, “Design, synthesis and biological evaluation of novel morpholinopyrimidine-5-carbonitrile derivatives as dual PI3K/mTOR inhibitors” (RSC Med Chem, 2024)
